Source: ChEMBL document CHEMBL1811848 (Bioorg Med Chem Lett, 2011)

How the values were obtained:
[1] = tested on: Rattus norvegicus; test: Toxicity in female Wistar rat assessed as kidney to body weight ratio at 3 mg/kg, po measured after 28 days (reference value: 0.733 +/- 0.007); format: organism-based; parameters: dose 3 mg/kg, route oral; details: in vivo, 672 h
[2] = molecular target: T1, Peroxisome proliferator-activated receptor gamma (Homo sapiens) (UniProt P37231); test: Transactivation of human PPARgamma expressed in human HepG2 cells co-transfected with PPRE3-TK-Luc by luciferase reporter gene assay relative to Rosiglitazone; format: cell-based
T1 sequence (whole entry): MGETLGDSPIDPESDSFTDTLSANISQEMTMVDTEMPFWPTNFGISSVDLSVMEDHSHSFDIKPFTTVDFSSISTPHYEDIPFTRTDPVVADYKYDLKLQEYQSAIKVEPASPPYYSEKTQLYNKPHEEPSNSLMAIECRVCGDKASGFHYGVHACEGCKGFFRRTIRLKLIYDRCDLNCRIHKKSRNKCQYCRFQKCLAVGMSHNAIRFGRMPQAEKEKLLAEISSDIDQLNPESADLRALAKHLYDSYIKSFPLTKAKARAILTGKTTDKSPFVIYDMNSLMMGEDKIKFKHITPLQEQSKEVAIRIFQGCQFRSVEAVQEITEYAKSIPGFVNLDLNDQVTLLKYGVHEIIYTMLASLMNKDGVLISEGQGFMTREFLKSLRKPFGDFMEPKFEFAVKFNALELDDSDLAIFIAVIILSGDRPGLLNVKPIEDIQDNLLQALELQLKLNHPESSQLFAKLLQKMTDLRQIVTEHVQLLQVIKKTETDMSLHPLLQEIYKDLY
How it was run: (§1)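 Same HepG2 hPPARα or hPPARγ / PPRE3-TK-luc luciferase transactivation assay. Efficacy expressed as percent of maximal response, normalized to 100% for the reference agonist: WY-14643 for α, rosiglitazone for γ.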

[3] = tested on: Mus musculus; test: Antihyperglycemic activity in db/db mouse assessed as reduction in plasma glucose level at 0.1 mg/kg, po; format: functional; parameters: scale not given: the % may be the effect or the level left
[4] = tested on: Rattus norvegicus; test: Toxicity in female Wistar rat assessed as brain to body weight ratio at 3 mg/kg, po measured after 28 days (reference value: 0.970 +/- 0.023); format: organism-based; parameters: dose 3 mg/kg, route oral; details: in vivo, 672 h
[5] = molecular target: T2, Peroxisome proliferator-activated receptor alpha (Homo sapiens) (UniProt Q07869); test: Transactivation of human PPARalpha expressed in human HepG2 cells co-transfected with PPRE3-TK-Luc by luciferase reporter gene assay relative to WY14643; format: cell-based; how it was run: as §1
T2 sequence (whole entry): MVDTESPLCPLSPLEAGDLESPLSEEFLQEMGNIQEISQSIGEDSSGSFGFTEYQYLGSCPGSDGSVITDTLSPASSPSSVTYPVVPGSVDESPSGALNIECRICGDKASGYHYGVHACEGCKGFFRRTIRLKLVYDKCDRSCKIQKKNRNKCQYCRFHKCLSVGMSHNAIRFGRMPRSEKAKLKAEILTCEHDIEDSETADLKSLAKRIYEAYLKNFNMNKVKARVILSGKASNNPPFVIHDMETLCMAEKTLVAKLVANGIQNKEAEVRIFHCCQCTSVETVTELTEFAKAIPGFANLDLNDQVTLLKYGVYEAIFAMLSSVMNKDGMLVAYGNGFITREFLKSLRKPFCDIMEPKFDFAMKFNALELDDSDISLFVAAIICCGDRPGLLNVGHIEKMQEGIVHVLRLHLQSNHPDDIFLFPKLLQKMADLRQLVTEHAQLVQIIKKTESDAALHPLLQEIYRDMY

[6] = molecular target: T3, Peroxisome proliferator-activated receptor alpha (Homo sapiens, UniProt Q07869); test: Transactivation of human PPARalpha expressed in human HepG2 cells co-transfected with PPRE3-TK-Luc by luciferase reporter gene assay; format: cell-based
T3 sequence (Q07869 whole entry): T2 sequence (whole entry)

[7] = tested on: Rattus norvegicus; test: Toxicity in male Wistar rat assessed as Glucose level at 3 mg/kg, po measured after 28 days (reference value: 70 +/- 3.49 mg/dl); format: organism-based; parameters: dose 3 mg/kg, route oral; details: in vivo, 672 h
[8] = tested on: Rattus norvegicus; test: Toxicity in female Wistar rat assessed as creatinine level at 30 mg/kg, po measured after 28 days (reference value: 0.42 +/- 0.04 mg/dl); format: organism-based; parameters: dose 30 mg/kg, route oral; details: in vivo, 672 h
[9] = tested on: Rattus norvegicus; test: Toxicity in male Wistar rat assessed as spleen to body weight ratio at 30 mg/kg, po measured after 28 days (reference value: 0.215 +/- 0.007); format: organism-based; parameters: dose 30 mg/kg, route oral; details: in vivo, 672 h
[10] = tested on: Rattus norvegicus; test: Toxicity in male Wistar rat assessed as SGOT level at 3 mg/kg, po measured after 28 days (reference value: 135.14 +/- 6.89 U/L); format: organism-based; parameters: dose 3 mg/kg, route oral; details: in vivo, 672 h
[11] = AUC (0 to infinity) in fasting Wistar rat at 30 mg/kg, po; format: ADME, organism-based; parameters: time infinity, dose 30 mg/kg, route oral; details: plasma
How it was run: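 Single oral dose of 30 mg/kg to fasted male Wistar rats. Pharmacokinetic parameters reported as mean ± SD, n = 3.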

[12] = tested on: Rattus norvegicus; test: Toxicity in male Wistar rat assessed as kidney to body weight ratio at 30 mg/kg, po measured after 28 days (reference value: 0.745 +/- 0.012); format: organism-based; parameters: dose 30 mg/kg, route oral; details: in vivo, 672 h
[13] = Half life in fasting Wistar rat at 30 mg/kg, po; format: ADME, organism-based; parameters: dose 30 mg/kg, route oral; details: in vivo
How it was run: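 Fasted male Wistar rats received one oral dose of 30 mg/kg. Plasma Cmax, T1/2 and Tmax are reported as mean ± SD of n = 3.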

[14] = tested on: Mus musculus; test: Antihyperglycemic activity in db/db mouse assessed as reduction in plasma glucose level at 0.03 mg/kg, po; format: functional; parameters: scale not given: the % may be the effect or the level left
[15] = tested on: Rattus norvegicus; test: Toxicity in male Wistar rat assessed as thymus to body weight ratio at 3 mg/kg, po measured after 28 days (reference value: 0.081+/- 0.013); format: organism-based; parameters: dose 3 mg/kg, route oral; details: in vivo, 672 h
[16] = tested on: Rattus norvegicus; test: Toxicity in female Wistar rat assessed as heart to body weight ratio at 30 mg/kg, po measured after 28 days (reference value: 0.403 +/- 0.010); format: organism-based; parameters: dose 30 mg/kg, route oral; details: in vivo, 672 h
[17] = tested on: Rattus norvegicus; test: Toxicity in male Wistar rat assessed as creatinine level at 3 mg/kg, po measured after 28 days (reference value: 0.47 +/- 0.03 mg/dl); format: organism-based; parameters: dose 3 mg/kg, route oral; details: in vivo, 672 h
[18] = tested on: Mus musculus; test: Antihyperglycemic activity in db/db mouse assessed as reduction in plasma glucose level at 0.3 mg/kg, po; format: functional; parameters: scale not given: the % may be the effect or the level left
[19] = tested on: Mus musculus; test: Hypolipidemic activity in Swiss albino mouse assessed as reduction in triglyceride level at 0.03 mg/kg, po; format: functional; parameters: scale not given: the % may be the effect or the level left
[20] = tested on: Rattus norvegicus; test: Toxicity in male Wistar rat assessed as urea level at 30 mg/kg, po measured after 28 days (reference value: 30.52 +/- 0.79 mg/dl); format: organism-based; parameters: dose 30 mg/kg, route oral; details: in vivo, 672 h
[21] = tested on: Rattus norvegicus; test: Toxicity in female Wistar rat assessed as ALP level at 30 mg/kg, po measured after 28 days (reference value: 172.38 +/- 7.18 U/L); details: in vivo, 672 h
[22] = tested on: Rattus norvegicus; test: Toxicity in male Wistar rat assessed as epididymine to body weight ratio at 30 mg/kg, po measured after 28 days (reference value: 0.391 +/- 0.017); format: organism-based; parameters: dose 30 mg/kg, route oral; details: in vivo, 672 h
[23] = tested on: Rattus norvegicus; test: Toxicity in female Wistar rat assessed as hemoglobin level at 3 mg/kg, po measured after 28 days (reference value: 11.90 +/- 0.19 g/dl); format: organism-based; parameters: dose 3 mg/kg, route oral; details: in vivo, 672 h
[24] = tested on: Mus musculus; test: Antihyperglycemic activity in db/db mouse assessed as reduction in plasma glucose level at 0.003 mg/kg, po; format: functional; parameters: scale not given: the % may be the effect or the level left
[25] = tested on: Rattus norvegicus; test: Toxicity in male Wistar rat assessed as ALP level at 30 mg/kg, po measured after 28 days (reference value: 243.88 +/- 20.34 U/L); details: in vivo, 672 h

Work on `CCO[C@@H](Cc1ccc(OCCc2nc(-c3ccc(C)s3)oc2C)cc1)C(=O)O` yielded a Ratio [1] of 0.804, an Emax [2] of 165% and an Activity [3] of 51.7%. It also gave a Ratio [4] of 0.947, an Emax [5] of 116% and an EC50 [6] of 0.31 pM. The Activity [7] was 75.74 mg/dL, the Activity [8] was 0.41 mg/dL and the Ratio [9] was 0.252. For the same compound, the Activity [10] was 193.51 U/L, the AUC(0-inf) [11] was 456 µg·h/mL and the Ratio [12] was 0.955. It also gave a half-life [13] of 7.4 h, an Activity [14] of 52.1% and a Ratio [15] of 0.089. For the same compound, the Ratio [16] was 0.501, the Activity [17] was 0.36 mg/dL and the Activity [18] was 58.2%. For the same compound, the Activity [19] was 65.6%, the Activity [20] was 34.58 mg/dL and the Activity [21] was 248.38 U/L. The Ratio [22] was 0.432, the Activity [23] was 11.84 g/dL and the Activity [24] was 47.1%. It also gave an Activity [25] of 679.13 U/L.
